Source: ChEMBL document CHEMBL1154840, “New pyrazoles incorporating pyrazolylpyrazole moiety: synthesis, anti-HCV and antitumor activity” (Eur J Med Chem, 2010)
In brackets after ≈: the same amount, converted by molar mass. Activity calls are given as the source filed them. No cut-off for these calls is given here.

Key:
[1] = system: Mus musculus; experiment: Toxicity in mouse Colon 38 cells xenografted C57BL/6 mouse assessed as body weight change at 3 mg/kg, iv administered as a single dose; assay type: organism-based, MC-38; set-up: dose 3 mg/kg, route intravenous; conditions: in vivo
In short: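 Female C57BL/6 mice, 6 weeks old, had about 30 mg of Colon 38 tumour tissue implanted s.c. in the flank. When tumours reached about 300 mm³ on day 1, mice were randomised into control and treatment groups (n = 5 each). Compound in 5% glucose was given once on day 1 by tail-vein i.v. injection; controls received 5% glucose. Body weight was tracked over subsequent days.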

[2] = system: Hepacivirus hominis; experiment: Inhibition of HCV […] by quantitative RT-PCR
In short: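 HCV replicon cells, 1×10^4 per well, were plated and the next day exposed to serially diluted compounds in DMEM with 2% FBS and 0.5% DMSO at 37 °C. Total RNA was extracted and HCV RNA copy number was measured by quantitative RT-PCR. Five replicates per point; MIC reported.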

[3] = system: MC-38; experiment: Growth inhibition of mouse Colon 38 cells after 72 hrs by sulforhodamine B assay relative to etoposide; assay type: functional
In short: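 Exponentially growing cells were seeded on day 0. Graded drug concentrations were added on day 1, followed by 72 h at 37 °C. Cell number was estimated by SRB assay, with a separate day-1 count. GI50 is the concentration giving a 50% reduction in net protein increase versus control.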

[4] = biological target: DNA topoisomerase 2-alpha (Mus musculus) (UniProt Q01320); experiment: Inhibition of mouse DNA topoisomerase 2 assessed as relaxation of supercoiled pBR322 plasmid DNA after 1 hr by electrophoresis relative to etoposide
Chain of DNA topoisomerase 2-alpha (Mus musculus) (Q01320 whole entry): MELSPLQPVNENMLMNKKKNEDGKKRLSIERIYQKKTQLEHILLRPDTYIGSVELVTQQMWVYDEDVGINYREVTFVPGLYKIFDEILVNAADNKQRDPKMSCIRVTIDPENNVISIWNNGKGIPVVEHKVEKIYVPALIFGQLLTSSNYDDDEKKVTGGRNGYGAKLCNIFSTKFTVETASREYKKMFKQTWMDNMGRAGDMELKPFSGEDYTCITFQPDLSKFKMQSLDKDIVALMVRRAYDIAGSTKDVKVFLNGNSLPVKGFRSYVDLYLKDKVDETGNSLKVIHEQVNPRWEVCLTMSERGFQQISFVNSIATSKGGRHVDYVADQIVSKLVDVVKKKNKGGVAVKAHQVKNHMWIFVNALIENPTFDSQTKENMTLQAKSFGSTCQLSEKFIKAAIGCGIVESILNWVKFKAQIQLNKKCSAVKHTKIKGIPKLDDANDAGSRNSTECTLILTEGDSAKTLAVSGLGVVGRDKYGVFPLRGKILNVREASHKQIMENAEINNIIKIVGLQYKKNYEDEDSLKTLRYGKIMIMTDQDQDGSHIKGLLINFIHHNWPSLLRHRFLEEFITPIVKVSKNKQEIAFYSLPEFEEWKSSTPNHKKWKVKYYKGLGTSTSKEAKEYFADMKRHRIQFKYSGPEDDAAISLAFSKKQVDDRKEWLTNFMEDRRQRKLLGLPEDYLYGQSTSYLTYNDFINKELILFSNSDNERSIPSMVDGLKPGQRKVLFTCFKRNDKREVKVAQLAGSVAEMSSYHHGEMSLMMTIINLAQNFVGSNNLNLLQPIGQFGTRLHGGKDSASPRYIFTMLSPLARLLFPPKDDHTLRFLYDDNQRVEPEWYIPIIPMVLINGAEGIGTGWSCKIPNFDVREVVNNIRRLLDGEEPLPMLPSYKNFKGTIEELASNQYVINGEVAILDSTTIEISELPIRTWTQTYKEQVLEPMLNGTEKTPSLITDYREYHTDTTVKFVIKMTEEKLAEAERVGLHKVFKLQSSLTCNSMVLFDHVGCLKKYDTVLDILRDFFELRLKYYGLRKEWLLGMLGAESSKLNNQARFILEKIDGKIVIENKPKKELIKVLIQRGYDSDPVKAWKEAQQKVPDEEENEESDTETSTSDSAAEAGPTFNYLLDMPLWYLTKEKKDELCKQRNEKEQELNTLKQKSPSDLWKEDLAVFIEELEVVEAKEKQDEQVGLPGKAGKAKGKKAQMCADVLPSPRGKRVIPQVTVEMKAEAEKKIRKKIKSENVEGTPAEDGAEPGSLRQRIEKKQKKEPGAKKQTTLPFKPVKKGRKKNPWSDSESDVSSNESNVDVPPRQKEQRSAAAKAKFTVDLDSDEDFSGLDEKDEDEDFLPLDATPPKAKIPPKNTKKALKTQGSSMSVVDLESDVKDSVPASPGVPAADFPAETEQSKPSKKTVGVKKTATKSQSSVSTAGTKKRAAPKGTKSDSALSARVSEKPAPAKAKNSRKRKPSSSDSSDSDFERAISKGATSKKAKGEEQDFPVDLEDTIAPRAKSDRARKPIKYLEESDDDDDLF
In short: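 Topoisomerase II was purified from P388 cells. 0.125 μg supercoiled pBR-322 DNA was incubated with 1 unit of enzyme at 30 °C for 1 h in 50 mM Tris–HCl pH 8.0, 100 mM KCl, 10 mM MgCl2, 0.5 mM DTT, 1 mM ATP and 30 μg/ml BSA. Products were resolved on 0.7% agarose in TBE and stained with ethidium bromide.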

[5] = system: Radical scavenging activity; experiment: Antioxidant activity against DPPH radical scavenging activity after 30 mins by ELISA; assay type: functional; set-up: concentration or dose not given beside the values
In short: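 DPPH radical scavenging. Compounds were dissolved in DMSO and serially diluted, 0.0–100 μM/ml. 10 µl was added to 90 µl of 100 µM DPPH in methanol and incubated 30 min at 37 °C in the dark. Decrease in absorbance was read at 515 nm. % reduction = [(A_B − A_A)/A_B] × 100, against a DMSO/DPPH blank. Triplicate.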

[6] = Antioxidant activity against peroxynitrite-induced tyrosine nitration after 15 mins by HPLC; assay type: functional
In short: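 Tyrosine (100 μM) was reacted with equimolar peroxynitrite and increasing compound concentrations (0–300 μM) in 100 mM phosphate buffer pH 7.4 at 37 °C for 15 min. 3-Nitrotyrosine formation was measured by reverse-phase C18 HPLC using a methanol/water/HCl and acetonitrile/water/HCl mobile phase. IC50 reported.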

[7] = system: MC-38; experiment: Antitumor activity against mouse Colon 38 cells xenografted in C57BL/6 mouse assessed as tumor volume at 3 mg/kg, iv administered as a single dose; assay type: functional, organism-based; set-up: dose 3 mg/kg
In short: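 Female C57BL/6 mice, 6 weeks old, were inoculated s.c. in the flank with about 30 mg Colon 38 tumor tissue. When tumors reached approximately 300 mm³ (day 1), mice were randomized, n = 5 per group. Compound in 5% glucose was given as a single i.v. tail-vein dose on day 1; controls received 5% glucose. Tumor volume = ([…])/2; body weight also recorded.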

[8] = system: Measles virus (SSPE virus); experiment: Antiviral activity against measles virus infected in hamster brain assessed as inhibition of subacute sclerosing panencephalitis dosed intracranially by HPLC
[9] = system: Mus musculus; experiment: Toxicity in mouse Colon 38 cells xenografted C57BL/6 mouse assessed as mortality at 3 mg/kg, iv administered as a single dose; assay type: organism-based, MC-38; set-up: dose 3 mg/kg, route intravenous; conditions: in vivo

Compound | Activity [1] | MIC [2] [µg/mL] | RatioGI50 [3] | Ratio [4] | Activity [5] [%] | IC50 [6] [µM] | Activity [7] | MIC [8] [µg/mL] | Activity [9]
Cc1ccc(-n2cc(C(=O)c3ccccc3)c(C(=O)/C=C/N(C)C)n2)cc1 | Non-toxic | 0.15 (≈ 0.417 µM) | 260.4 | 260 | 96.6 | 34.2 | Active | 3.18 (≈ 8.84 µM) | Non-toxic
CC(=O)c1nn(-c2ccccc2)cc1C(=O)c1nn(-c2ccccc2)cc1C(=O)c1nn(-c2ccccc2)cc1C(=O)c1ccccc1 | Non-toxic | 0.171 (≈ 0.271 µM) | 150.8 | 151 | 95 | 42.1 | Active | 3.71 (≈ 5.89 µM) | Non-toxic
CN(C)/C=C/C(=O)c1nn(-c2ccccc2)cc1C(=O)c1ccccc1 | Non-toxic | 0.32 (≈ 0.926 µM) | 136.4 | 136 | 94.5 | 44 | Active | 4 (≈ 11.6 µM) | Non-toxic
Cc1c(C)c2c(c(C)c1O)CCC(C)(C(=O)O)O2 (centres undefined) [TROLOX] |  |  |  |  |  | 58.4 |  |  | 
CN(C)/C=C/C(=O)c1nn(-c2ccccc2)cc1C(=O)c1nn(-c2ccc(Cl)cc2)cc1C(=O)c1ccccc1 | Non-toxic | 0.323 (≈ 0.587 µM) | 37.97 | 37.9 | 93 | 44.6 | Active | 4.15 (≈ 7.55 µM) | Non-toxic
Cc1ccc(-n2cc(C(=O)c3ccccc3)c(C(=O)c3cn(-c4ccccc4)nc3C(=O)/C=C/N(C)C)n2)cc1 | Non-toxic | 0.181 (≈ 0.342 µM) | 150 | 150 | 94.9 | 42.2 | Active | 3.82 (≈ 7.21 µM) | Non-toxic
CC(=O)c1nn(-c2ccc(C)cc2)cc1C(=O)c1ccccc1 | Non-toxic | 0.159 (≈ 0.522 µM) | 188.7 | 189 | 95.8 | 37.8 | Active | 3.42 (≈ 11.3 µM) | Non-toxic
CC(=O)c1nn(-c2ccccc2)cc1C(=O)c1nn(-c2ccc(C)cc2)cc1C(=O)c1ccccc1 | Non-toxic | 0.322 (≈ 0.679 µM) | 38.46 | 38.4 | 94 | 44.1 | Active | 4.12 (≈ 8.68 µM) | Non-toxic
O=C1O[C@H]([C@@H](O)CO)C(O)=C1O |  |  |  |  | 79 |  |  |  | 
CN(C)/C=C/C(=O)c1nn(-c2ccccc2)cc1C(=O)c1nn(-c2ccccc2)cc1C(=O)c1ccccc1 | Non-toxic | 0.291 (≈ 0.564 µM) | 142.9 | 143 | 94.7 | 44 | Active | 3.99 (≈ 7.74 µM) | Non-toxic
CC(=O)c1nn(-c2ccc([N+](=O)[O-])cc2)cc1C(=O)c1ccccc1 | Non-toxic | 0.144 (≈ 0.429 µM) | 260.9 | 261 | 98.2 | 31.5 | Active | 3.09 (≈ 9.21 µM) | Non-toxic
CC(=O)c1nn(-c2ccccc2)cc1C(=O)c1nn(-c2ccc([N+](=O)[O-])cc2)cc1C(=O)c1ccccc1 | Non-toxic | 0.155 (≈ 0.307 µM) | 194.8 | 195 | 96 | 36.6 | Active | 3.22 (≈ 6.36 µM) | Non-toxic
CC(=O)c1nn(-c2ccccc2)cc1C(=O)c1ccccc1 | Non-toxic | 0.162 (≈ 0.558 µM) | 168.5 | 168 | 95.2 | 39.5 | Active | 3.62 (≈ 12.5 µM) | Non-toxic
CC(=O)c1nn(-c2ccccc2)cc1C(=O)c1nn(-c2ccccc2)cc1C(=O)c1nn(-c2ccc(C)cc2)cc1C(=O)c1ccccc1 | Non-toxic | 0.149 (≈ 0.231 µM) | 260.6 | 261 | 96.9 | 34 | Active | 3.12 (≈ 4.84 µM) | Non-toxic
CC(=O)c1nn(-c2ccccc2)cc1C(=O)c1nn(-c2ccc(Cl)cc2)cc1C(=O)c1ccccc1 | Non-toxic | 0.147 (≈ 0.297 µM) | 260.9 | 261 | 97.7 | 32.2 | Active | 3.11 (≈ 6.29 µM) | Non-toxic
CC(=O)c1nn(-c2ccccc2)cc1C(=O)c1nn(-c2ccccc2)cc1C(=O)c1nn(-c2ccc(Cl)cc2)cc1C(=O)c1ccccc1 | Non-toxic | 0.151 (≈ 0.227 µM) | 196.1 | 196 | 96.1 | 35.1 | Active | 3.2 (≈ 4.81 µM) | Non-toxic
CC(=O)c1nn(-c2ccc(Cl)cc2)cc1C(=O)c1ccccc1 |  | 0.161 (≈ 0.496 µM) | 178.6 | 178 | 95.5 | 38.1 |  | 3.52 (≈ 10.8 µM) | 
